Consider 3 compounds from ChEMBL document CHEMBL2034980, “N⁴-Phenyl-substituted 2-acetylpyridine thiosemicarbazones: cytotoxicity against human tumor cells, structure-activity relationship studies and investigation on the mechanism of action” (Bioorg Med Chem, 2012).

pEC50, pIC50: −log10 of the molar value. Calls of active or inactive are those of the source.

For test [1], the system named is MCF7. The experiment in a line: Induction of apoptosis in human MCF7 cells assessed as cell shrinkage at 1 uM after 48 hrs by DAPI staining. Format: functional, cell-based.
Test [2] has as its system U-87MG ATCC. As to the kind of experiment: Induction of apoptosis in human U87 cells assessed as irregularities in cellular shape at 1 uM after 48 hrs by DAPI staining. Format: functional, cell-based.
Test [3] relates to T98G. The experiment in a line: Induction of apoptosis in human T98G cells assessed as irregularities in cellular shape at 1 uM after 48 hrs by DAPI staining. Format: functional, cell-based.
In test [4] the test system is MCF7. The experiment in a line: Induction of apoptosis in human MCF7 cells assessed as irregularities in cellular shape at 1 uM after 48 hrs by DAPI staining. Format: functional, cell-based.
The test system of test [5] is T98G. The experiment in a line: Induction of apoptosis in human T98G cells assessed as chromatin condensation at 1 uM after 48 hrs by acridine orange/ethidium bromide staining-based microscopy. Format: functional, cell-based. The essentials: (§1)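 After 48 h at 1 μM, cells were incubated for 15 min in serum-free medium containing 1 μg mL⁻¹ acridine orange and 1 μg mL⁻¹ ethidium bromide. The medium was removed and cells imaged by inverted fluorescence microscopy (530–650 nm). Green/orange nuclear patterns and acidic cytoplasmic vacuoles were scored.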

Test [6] relates to T98G. The experiment in a line: Induction of apoptosis in human T98G cells assessed as chromatin condensation at 1 uM after 48 hrs by DAPI staining. Format: functional, cell-based. The essentials: (§2)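 Cells were treated at 1 μM for 48 h, washed in PBS and fixed in 70% methanol for 30 min at room temperature. They were stained with 0.4 μg mL⁻¹ DAPI for 1 h in the dark, and nuclear condensation and fragmentation were scored by fluorescence microscopy (385–410 nm).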

The subject of test [7] is T98G. As to the kind of experiment: Induction of apoptosis in human T98G cells assessed as membrane blebbing at 1 uM after 48 hrs […]. Format: functional, cell-based.
The test system of test [8] is MCF7. The experiment in a line: Induction of apoptosis in human MCF7 cells assessed as chromatin condensation at 1 uM after 48 hrs by DAPI staining. Format: functional, cell-based. The method in brief:
as §2

Test [9] has as its system MCF7. As to the kind of experiment: Induction of apoptosis in human MCF7 cells assessed as DNA fragmentation at 1 uM after 48 hrs by DAPI staining. Format: functional, cell-based. The essentials:
as §2

Test [10] concerns U-87MG ATCC. The experiment in a line: Induction of apoptosis in human U87 cells assessed as appearance of autophagolysosomes at 1 uM after 48 hrs by acridine orange/ethidium bromide staining-based microscopy. Format: functional, cell-based. The method in brief: as §1
The subject of test [11] is MCF7. The experiment in a line: Cytotoxicity against human MCF7 cells after 48 hrs by MTT assay. Format: functional, cell-based. Conditions: for pIC50: MCF7, 48 h, read-out: IC50. The method in brief:
(§3)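 MTT assay. Cells were grown in DMEM with 10% FBS and penicillin/streptomycin at 37 °C under 5% CO2, seeded at 1–2×10^3 cells/well and treated 12 h later with 1×10^-12 to 1×10^-5 M ([…] from DMSO stock, final DMSO <0.5%) for 48 h. MTT was added at 0.5 mg mL⁻¹, formazan dissolved in DMSO and read at 570 nm. IC50 is the concentration giving 50% cytotoxicity. Quadruplicates, ≥3 independent experiments.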
For orientation: Formazan colour is commonly taken as a measure of viable cells.

Test [12] deals with U-87MG ATCC. The experiment in a line: Induction of apoptosis in human U87 cells assessed as cell shrinkage at 1 uM after 48 hrs by DAPI staining. Format: functional, cell-based.
Test [13] concerns U-87MG ATCC. The experiment in a line: Induction of apoptosis in human U87 cells assessed as DNA fragmentation at 1 uM after 48 hrs by DAPI staining. Format: functional, cell-based. The method in brief:
as §2

A short description of test [14]: Haemolytic activity in human RBC after 1 hr by photometry. Format: ADME, cell-based. Conditions: Erythrocyte. The essentials:
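Human EDTA blood was spun at 700xg for 10 min and the erythrocytes washed three times in cold PBS pH 7.4, then resuspended in it. Cells were incubated with varying compound concentrations for 1 h at 37 °C with shaking. After centrifugation, released haemoglobin was read at 540 nm to give the IC50. Mean ± SD, n = 4.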

The subject of test [15] is U-87MG ATCC. As to the kind of experiment: Induction of apoptosis in human U87 cells assessed as chromatin condensation at 1 uM after 48 hrs by acridine orange/ethidium bromide staining-based microscopy. Format: functional, cell-based. The essentials:
as §1

In test [16] the test system is HeLa. As to the kind of experiment: Induction of mitotic arrest in human HeLa cells assessed as reduction in tubulin intensity by Hoechst 33342 staining. Format: functional. Conditions: read-out: MEC. The essentials:
(§4)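 HeLa cells (8000/well, collagen-coated plates) were dosed in quadruplicate within 4–6 h of seeding with 10 twofold dilutions or vehicle (0.1% DMSO) for 18 h at 37 °C. Cells were fixed, stained with Hoechst 33342 and immunostained for phosphohistone H3 (Ser10) and α-tubulin, then analysed by automated imaging. Positivity threshold: mean of 28 vehicle wells +1 SD. Values reported as MDEC and EC50.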

In test [17] the test system is MCF7. As to the kind of experiment: Induction of apoptosis in human MCF7 cells assessed as membrane blebbing at 1 uM after 48 hrs by DAPI staining. Format: functional, cell-based.
Test [18] has as its system U-87MG ATCC. The experiment in a line: (§5) Cytotoxicity against human U87 cells expressing wild-type p53 after 48 hrs by MTT assay. Format: functional, cell-based. The essentials: as §3
Test [19] in a line: as §5. Format: functional, cell-based, U-87MG ATCC. Particulars: U-87 MG, read-out: IC50. The essentials: as §3
For test [20], the system named is T98G. The experiment in a line: Induction of apoptosis in human T98G cells assessed as cell shrinkage at 1 uM after 48 hrs by DAPI staining. Format: functional, cell-based.
For test [21], the system named is MCF7. The experiment in a line: Induction of apoptosis in human MCF7 cells assessed as chromatin condensation at 1 uM after 48 hrs by acridine orange/ethidium bromide staining-based microscopy. Format: functional, cell-based. The essentials: as §1
The subject of test [22] is T98G. As to the kind of experiment: Induction of apoptosis in human T98G cells assessed as appearance of autophagolysosomes at 1 uM after 48 hrs by acridine orange/ethidium bromide staining-based microscopy. Format: functional, cell-based. The essentials:
as §1

The species named for test [23] is Bos taurus. As to the kind of experiment: Total inhibition of bovine brain tubulin polymerization at concentration close to compound solubility limit after 10 mins by spectrophotometry. The method in brief:
(§6)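 Bovine brain tubulin (10 μM; 1 mg mL⁻¹) in 0.8 M monosodium glutamate with 1% DMSO was pre-incubated with compound (four twofold dilutions) at 30 °C, then cooled to 0 °C for 10 min. GTP (0.4 mM) was added and the temperature raised to 37 °C while A350 was followed.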

Test [24] deals with HeLa. The experiment in a line: Induction of mitotic arrest in human HeLa cells assessed as reduction in cell density by immunofluorescence staining. Format: functional, cell-based. The method in brief:
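HeLa cells (8000/well), collagen-coated plates, dosed within 4-6 h of seeding in quadruplicate with 10 twofold dilutions or vehicle (DMSO 0.1% final); 18 h at 37 °C, 5% CO2. Formaldehyde fixation, Hoechst 33342 nuclear stain, anti-α-tubulin/anti-phosphohistone H3 immunostaining; automated high-content imaging. Cell density from nuclear counts; EC50 read from dose-response cell density curves.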

Test [25] concerns T98G. The experiment in a line: Cytotoxicity against human T98G cells expressing mutant p53 after 48 hrs by MTT assay. Format: functional, cell-based. Conditions: for pIC50: read-out: IC50. The essentials: as §3
The test system of test [26] is U-87MG ATCC. As to the kind of experiment: Induction of apoptosis in human U87 cells assessed as membrane blebbing at 1 uM after 48 hrs by DAPI staining. Format: functional, cell-based.
In test [27] the test system is MCF7. As to the kind of experiment: Induction of apoptosis in human MCF7 cells assessed as appearance of autophagolysosomes at 1 uM after 48 hrs by acridine orange/ethidium bromide staining-based microscopy. Format: functional, cell-based. The method in brief: as §1
Test [28] relates to T98G. As to the kind of experiment: Induction of apoptosis in human T98G cells assessed as DNA fragmentation at 1 uM after 48 hrs by DAPI staining. Format: functional, cell-based. The method in brief:
as §2

Test [29] has as its system U-87MG ATCC. The experiment in a line: Induction of apoptosis in human U87 cells assessed as chromatin condensation at 1 uM after 48 hrs by DAPI staining. Format: functional, cell-based. The method in brief: as §2
The subject of test [30] is HeLa. As to the kind of experiment: Induction of mitotic arrest in human HeLa cells assessed as nuclear condensation by Hoechst 33342 staining. Format: functional. Particulars: read-out: MEC. The method in brief: as §4
The species named for test [31] is Bos taurus. The experiment in a line: Inhibition of bovine brain tubulin polymerization at 5 to 20 uM after 10 mins by spectrophotometry. The essentials: as §6
Test [32] has as its system HeLa. The experiment in a line: Induction of mitotic arrest in human HeLa cells assessed as mitotic index measuring phosphohistone H3-positive cells by Hoechst 33342 staining. Format: functional. Conditions: read-out: MEC. The essentials:
as §4

What is called pIC50 is −log10 of the IC50, conventionally taken in molar units. As usually defined, the pEC50 is the EC50 on a negative log10 scale, so that one unit is a factor of ten. As to `CC(=NNC(=S)Nc1ccc(Cl)cc1)c1ccccn1` (mixture of isomers), the outcome with MCF7 [1], in the test with U-87MG ATCC [2], with T98G [3], in the test with MCF7 [4], in the test on T98G [5] and in the test on T98G [6] was Active. Further, the result in the test with T98G [7], in the test with MCF7 [8], with MCF7 [9], in the test on U-87MG ATCC [10], with U-87MG ATCC [12] and in the test with U-87MG ATCC [13] was Active. Also, the outcome in the test with U-87MG ATCC [15], with MCF7 [17], with T98G [20], in the test with MCF7 [21], with T98G [22] and in the test on U-87MG ATCC [26] was Active. The outcome in the test with MCF7 [27], in the test with T98G [28] and in the test with U-87MG ATCC [29] was Active. Moreover, the Activity result with MCF7 [11], in the test on U-87MG ATCC [18] and in the test on T98G [25] was “Dose-dependent effect” in each case. Moreover, the pIC50 in the test with MCF7 [11] is 8.07; in test [14], < 5.00; in [19], 8.77; with T98G [25] it was 8.23. Moreover, the figures for the minimal effective concentration with HeLa [16], with HeLa [30] and in the test with HeLa [32] were 3.6 µM, 5.8 µM and > 50 µM, respectively. In addition, the inhibition entry in the test filed under Bos taurus [23] was “inactive”. The pEC50 in the test with HeLa [24] was 5.04. Also, the inhibition result in the test listed under Bos taurus [31] is “Active”.
As for `CC(=NNC(=S)Nc1ccc([N+](=O)[O-])cc1)c1ccccn1` (mixture of isomers), the result with MCF7 [1], in the test on U-87MG ATCC [2], in the test with T98G [3], with MCF7 [4], with T98G [5] and with T98G [6] was Active. For the same compound, the result with T98G [7], with MCF7 [8], in the test with MCF7 [9], in the test with U-87MG ATCC [10], in the test with U-87MG ATCC [12] and with U-87MG ATCC [13] was Active. Also, the result in the test on U-87MG ATCC [15], in the test on MCF7 [17], in the test with T98G [20], in the test with MCF7 [21], in the test on T98G [22] and with U-87MG ATCC [26] was Active. Also, the result in the test with MCF7 [27], in the test with T98G [28] and in the test with U-87MG ATCC [29] was Active. The Activity entry in the test on MCF7 [11], in the test on U-87MG ATCC [18] and in the test on T98G [25] was “Dose-dependent effect” in each case. In addition, the negative logarithm of the IC50 (pIC50) with MCF7 [11] is 7.28; in [14], < 5.00; in test [19], 6.80; with T98G [25], 6.85.
Regarding `COc1cc2c(c(OC)c1OC)-c1ccc(OC)c(=O)cc1[C@@H](NC(C)=O)CC2` [COLCHICINE], the minimal effective concentration in the test on HeLa [16] turned out to be 0.01 µM; in the test with HeLa [30], 0.01 µM; in the test with HeLa [32] it was 0.02 µM. Further, in the test on HeLa [24], the negative logarithm of the EC50 (pEC50) was 7.52.
